Active and inactive are the calls of the source. The calls are words filed in the database; no cut-off is given here.
Key:
Mus musculus [1] = species: Mus musculus; assay: activity in the mouse hotplate procedure; assay type: functional
Mus musculus [2] = assay: The Narcotic-antagonistic activity the ability to reverse an ED50 dose of morphine when tested in mice by the tail-flick procedure at the dose of 3 mg/kg (s.c.); assay type: functional; conditions: sc
Outline: (§1)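 Mouse tail-flick antagonism assay: test agents given subcutaneously as hydrochloride salts of racemic mixtures, each at 30, 10, 3 and 1 mg/kg, against a subcutaneous ED50 dose of morphine. The read-out is percent inhibition, meaning reversal, of the morphine tail-flick response. Testing was performed by an outside laboratory (NIDA).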

Monkey = assay: Compound was tested for signs of opiate abstinence at 5 mg/kg dose in monkeys; No effect; assay type: functional, organism-based; design: dose 5 mg/kg; conditions: Cercopithecidae
Mus musculus [3] = assay: The Narcotic-antagonistic activity the ability to reverse an ED50 dose of morphine when tested in mice by the tail-flick procedure at the dose of 1 mg/kg (s.c.); assay type: functional; conditions: sc; outline: as §1
Mus musculus [4] = assay: The Narcotic-antagonistic activity the ability to reverse an ED50 dose of morphine when tested in mice by the tail-flick procedure at the dose of 30 mg/kg (s.c.); assay type: functional; conditions: sc; outline: as §1
Mus musculus [5] = assay: The Narcotic-antagonistic activity the ability to reverse an ED50 dose of morphine when tested in mice by the tail-flick procedure at the dose of 10 mg/kg (s.c.); assay type: functional; conditions: sc; outline: as §1
Mus musculus [6] = assay: The ability to reverse an ED50 dose of morphine when tested in mice by the tail-flick procedure at the dose of 10 mg/kg (s.c.) value expressed as narcotic-antagonistic activity; assay type: functional; outline: as §1
Mus musculus [7] = assay: The ability to reverse an ED50 dose of morphine when tested in mice by the tail-flick procedure at the dose of 30 mg/kg (s.c.) value expressed as narcotic-antagonistic activity; assay type: functional; outline: as §1
Mus musculus [8] = assay: The ability to reverse an ED50 dose of morphine when tested in mice by the tail-flick procedure at the dose of 3 mg/kg (s.c.) value expressed as narcotic-antagonistic activity; assay type: functional; outline: as §1
Mus musculus [9] = assay: The ability to reverse an ED50 dose of morphine when tested in mice by the tail-flick procedure at the dose of 1 mg/kg (s.c.) value expressed as narcotic-antagonistic activity; assay type: functional; outline: as §1

SMILES	ED50 (Mus musculus [1])	inhibition in vivo at 3 mg/kg (Mus musculus [2])	inhibition in vivo at 1 mg/kg (Mus musculus [3])	further results
CN1CC[C@]23c4c5ccc(O)c4O[C@H]2[C@@H](O)C=C[C@H]3[C@H]1C5.CN1CC[C@]23c4c5ccc(O)c4O[C@H]2[C@@H](O)C=C[C@H]3[C@H]1C5.O=S(=O)(O)O	1.2 mg/kg			
CN(CC1CC1)[C@@H]1Cc2ccccc2[C@@H](c2ccccc2)C1	9.1 mg/kg	100%	60%	Activity (Monkey): inactive; inhibition in vivo at 30 mg/kg (Mus musculus [4]): 0%; inhibition in vivo at 10 mg/kg (Mus musculus [5]): 54%
C=CCN1CC[C@]23c4c5ccc(O)c4O[C@H]2C(=O)CC[C@@]3(O)[C@H]1C5.Cl [NALOXONE HYDROCHLORIDE]				AD50 (Mus musculus [6]): 0.031 mg/kg; AD50 (Mus musculus [7]): 0.031 mg/kg; AD50 (Mus musculus [8]): 0.031 mg/kg; AD50 (Mus musculus [9]): 0.031 mg/kg
COc1ccc2c3c1O[C@H]1[C@@H](O)C=C[C@H]4[C@@H](C2)N(C)CC[C@@]341.O=S(=O)(O)O	7.5 mg/kg			
CN(CC1CC1)[C@@H]1Cc2ccccc2[C@H](c2ccccc2)C1	6.3 mg/kg	100%	75%	
CN(CC1CC1)C1C=C(c2ccccc2)c2ccccc2C1 (stereo unspecified)	> 50 mg/kg			

Source: ChEMBL document CHEMBL1122016, “Aminotetralins as narcotic antagonists. 2. Synthesis and opiate-related activity of 1-phenyl-3-aminotetralins” (1982)
